The target in assay [1] is T1, Coagulation factor X (Homo sapiens, UniProt P00742). In words: Inhibitory activity against human FXa.
Target sequence in this assay (P00742 41-179 limits assumed): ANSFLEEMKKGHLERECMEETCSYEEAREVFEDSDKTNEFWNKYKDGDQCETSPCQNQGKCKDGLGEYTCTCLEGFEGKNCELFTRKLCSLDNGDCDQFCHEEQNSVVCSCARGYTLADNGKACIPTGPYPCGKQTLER
Target sequence in this assay (P00742 235-488 limits assumed): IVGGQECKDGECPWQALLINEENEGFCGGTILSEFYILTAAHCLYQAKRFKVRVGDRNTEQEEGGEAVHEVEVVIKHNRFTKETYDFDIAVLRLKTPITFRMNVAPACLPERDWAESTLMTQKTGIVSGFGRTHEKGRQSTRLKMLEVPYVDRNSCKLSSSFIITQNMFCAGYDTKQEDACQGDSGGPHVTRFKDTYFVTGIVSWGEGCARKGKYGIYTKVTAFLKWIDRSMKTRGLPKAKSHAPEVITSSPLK
For assay [2], the target named is T1, Coagulation factor X. In words: Anticoagulant potency in human plasma as measured by prothrombin time.
Target sequence in this assay (P00742 whole entry, looked up): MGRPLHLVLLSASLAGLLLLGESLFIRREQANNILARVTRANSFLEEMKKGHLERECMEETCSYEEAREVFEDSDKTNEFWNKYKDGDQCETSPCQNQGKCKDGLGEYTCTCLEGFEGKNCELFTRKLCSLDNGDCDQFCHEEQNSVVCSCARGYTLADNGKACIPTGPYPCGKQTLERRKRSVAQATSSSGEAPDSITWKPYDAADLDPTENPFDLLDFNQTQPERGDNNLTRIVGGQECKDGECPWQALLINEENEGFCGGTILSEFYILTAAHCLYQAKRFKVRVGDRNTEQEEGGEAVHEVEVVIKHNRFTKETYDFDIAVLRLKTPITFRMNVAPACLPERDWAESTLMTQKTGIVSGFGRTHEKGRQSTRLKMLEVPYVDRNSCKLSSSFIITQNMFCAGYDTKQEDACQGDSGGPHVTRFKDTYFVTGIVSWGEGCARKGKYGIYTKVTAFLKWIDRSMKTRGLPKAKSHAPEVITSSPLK
Assay [3] is described as follows: Binding affinity to trypsin. The arrangement: species or system Homo sapiens. A digest of the protocol: (§1)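 Human enzymes, each assayed against a low-molecular-weight synthetic substrate. Ki was calculated from IC50 assuming competitive inhibition, as Ki = IC50/(1 + [S]/Km), where [S] is the substrate concentration in the assay and Km the substrate's Michaelis constant. Values are averages of two independent determinations.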

The target of a further assay is Plasma kallikrein (Homo sapiens, UniProt P03952). In words: Binding affinity to plasma kallikrein. A digest of the protocol:
as §1

For assay [4], the target named is Vitamin K-dependent protein C (Homo sapiens, UniProt P04070). Kind of assay: Binding affinity to activated protein C. The method in brief:
as §1

Another assay addresses Plasminogen (Homo sapiens, UniProt P00747). In words: Binding affinity to plasmin. The method in brief:
as §1

The target of assay [5] is Tissue-type plasminogen activator (Homo sapiens, UniProt P00750). In words: Binding affinity to tPA. A digest of the protocol:
as §1

Assay [6] has as its target Urokinase-type plasminogen activator (Homo sapiens, UniProt P00749). In words: Binding affinity to urokinase. The method in brief: as §1
The next assay addresses Prothrombin (Homo sapiens, UniProt P00734). In words: Binding affinity to thrombin. A digest of the protocol:
as §1

Another assay deals with T2, Coagulation factor VII (Homo sapiens, UniProt P08709).
T2 sequence (P08709 whole entry): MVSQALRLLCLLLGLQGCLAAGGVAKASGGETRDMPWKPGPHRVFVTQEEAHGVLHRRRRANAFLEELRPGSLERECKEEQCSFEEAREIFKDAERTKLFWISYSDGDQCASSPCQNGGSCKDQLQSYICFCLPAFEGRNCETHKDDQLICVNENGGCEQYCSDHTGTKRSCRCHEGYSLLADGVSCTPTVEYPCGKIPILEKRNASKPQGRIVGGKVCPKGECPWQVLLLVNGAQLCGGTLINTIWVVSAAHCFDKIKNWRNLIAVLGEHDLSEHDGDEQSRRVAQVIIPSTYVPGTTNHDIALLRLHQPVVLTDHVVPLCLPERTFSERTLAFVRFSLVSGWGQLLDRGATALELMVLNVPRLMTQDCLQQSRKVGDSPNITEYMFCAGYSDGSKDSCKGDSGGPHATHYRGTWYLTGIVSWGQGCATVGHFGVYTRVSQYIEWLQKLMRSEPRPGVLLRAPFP
In words: Binding affinity to factor VIIa. The method in brief:
as §1

A further assay has as its target Coagulation factor IX (Homo sapiens, UniProt P00740). In words: Binding affinity to factor IXa. The method in brief:
as §1

In a further assay the target is Chymotrypsinogen B (Homo sapiens, UniProt P17538). In words: Binding affinity to chymotrypsin. The method in brief:
as §1

Usually IC50 stands for the concentration needed to halve the response being measured. The term Ki denotes the dissociation constant of the complex between target and ligand, obtained from inhibition or displacement. A lower Ki goes with higher affinity.

Where only a bound is given, the exact number is not on record here.

Tissue-type plasminogen activator, sequence (P00750 whole entry): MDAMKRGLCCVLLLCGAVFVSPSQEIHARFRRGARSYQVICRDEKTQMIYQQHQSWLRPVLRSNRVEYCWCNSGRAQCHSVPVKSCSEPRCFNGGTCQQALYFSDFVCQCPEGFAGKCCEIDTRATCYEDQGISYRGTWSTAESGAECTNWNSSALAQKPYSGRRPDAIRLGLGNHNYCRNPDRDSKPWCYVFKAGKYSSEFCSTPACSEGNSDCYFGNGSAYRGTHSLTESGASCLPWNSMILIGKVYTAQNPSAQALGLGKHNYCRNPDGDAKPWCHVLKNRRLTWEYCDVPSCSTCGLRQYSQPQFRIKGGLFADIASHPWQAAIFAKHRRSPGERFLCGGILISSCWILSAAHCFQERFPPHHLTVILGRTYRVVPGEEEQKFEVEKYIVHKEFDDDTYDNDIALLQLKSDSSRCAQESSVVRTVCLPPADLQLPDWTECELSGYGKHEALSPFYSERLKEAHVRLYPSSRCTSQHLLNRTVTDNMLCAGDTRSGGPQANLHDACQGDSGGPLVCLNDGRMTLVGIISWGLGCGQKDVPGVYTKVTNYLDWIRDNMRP
Coagulation factor IX, sequence (P00740 47-191 limits assumed): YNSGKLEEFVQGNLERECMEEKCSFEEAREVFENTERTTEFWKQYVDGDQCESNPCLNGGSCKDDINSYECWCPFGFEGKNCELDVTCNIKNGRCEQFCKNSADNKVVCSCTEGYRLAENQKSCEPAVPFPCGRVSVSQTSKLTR
Coagulation factor IX, sequence (P00740 227-461 limits assumed): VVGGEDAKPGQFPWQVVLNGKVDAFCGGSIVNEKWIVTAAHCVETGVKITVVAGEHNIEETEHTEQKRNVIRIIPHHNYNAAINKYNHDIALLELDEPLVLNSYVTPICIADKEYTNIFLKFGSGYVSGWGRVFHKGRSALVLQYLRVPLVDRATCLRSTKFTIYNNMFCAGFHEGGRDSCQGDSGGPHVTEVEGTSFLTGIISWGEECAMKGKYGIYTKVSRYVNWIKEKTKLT
Plasminogen, sequence (P00747 97-580 limits assumed): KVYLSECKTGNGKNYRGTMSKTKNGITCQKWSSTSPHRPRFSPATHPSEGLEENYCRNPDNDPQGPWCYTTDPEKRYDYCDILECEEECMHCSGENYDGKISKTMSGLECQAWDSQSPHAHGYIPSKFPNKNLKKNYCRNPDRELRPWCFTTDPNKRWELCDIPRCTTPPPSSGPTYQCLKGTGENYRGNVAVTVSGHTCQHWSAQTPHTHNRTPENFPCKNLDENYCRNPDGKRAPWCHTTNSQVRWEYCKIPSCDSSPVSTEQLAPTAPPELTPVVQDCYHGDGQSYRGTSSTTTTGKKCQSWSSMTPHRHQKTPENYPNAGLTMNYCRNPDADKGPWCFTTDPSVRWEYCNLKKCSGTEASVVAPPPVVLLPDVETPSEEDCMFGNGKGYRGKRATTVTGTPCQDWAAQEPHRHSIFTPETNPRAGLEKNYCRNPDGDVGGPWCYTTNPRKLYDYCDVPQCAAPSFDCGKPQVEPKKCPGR
Plasminogen, sequence (P00747 581-810 limits assumed): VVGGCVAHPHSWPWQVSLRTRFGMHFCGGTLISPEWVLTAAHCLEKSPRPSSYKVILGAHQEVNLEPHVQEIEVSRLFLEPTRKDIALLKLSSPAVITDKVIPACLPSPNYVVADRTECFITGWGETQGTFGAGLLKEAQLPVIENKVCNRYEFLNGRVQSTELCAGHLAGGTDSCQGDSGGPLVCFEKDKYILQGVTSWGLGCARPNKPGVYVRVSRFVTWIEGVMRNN
Plasma kallikrein, sequence (P03952 20-390 limits assumed): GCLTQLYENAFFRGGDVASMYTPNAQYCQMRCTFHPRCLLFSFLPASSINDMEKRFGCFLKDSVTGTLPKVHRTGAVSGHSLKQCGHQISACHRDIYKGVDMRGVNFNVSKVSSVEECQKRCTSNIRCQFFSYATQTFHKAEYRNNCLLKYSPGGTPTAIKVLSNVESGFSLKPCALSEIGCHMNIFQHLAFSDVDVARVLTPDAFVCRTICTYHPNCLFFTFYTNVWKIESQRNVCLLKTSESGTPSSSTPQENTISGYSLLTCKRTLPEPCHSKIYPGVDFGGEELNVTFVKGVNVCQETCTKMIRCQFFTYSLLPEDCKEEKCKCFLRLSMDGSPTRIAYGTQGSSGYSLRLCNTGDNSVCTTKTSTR
Plasma kallikrein, sequence (P03952 391-638 limits assumed): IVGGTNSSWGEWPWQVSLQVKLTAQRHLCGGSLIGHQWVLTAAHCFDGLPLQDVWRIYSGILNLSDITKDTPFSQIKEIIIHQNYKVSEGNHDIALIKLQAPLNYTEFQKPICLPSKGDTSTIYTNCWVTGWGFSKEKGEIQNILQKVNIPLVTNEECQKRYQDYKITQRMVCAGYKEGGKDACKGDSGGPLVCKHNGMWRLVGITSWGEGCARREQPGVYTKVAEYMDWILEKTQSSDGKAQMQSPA
Chymotrypsinogen B, sequence (P17538 34-164 limits assumed, other chains not shown): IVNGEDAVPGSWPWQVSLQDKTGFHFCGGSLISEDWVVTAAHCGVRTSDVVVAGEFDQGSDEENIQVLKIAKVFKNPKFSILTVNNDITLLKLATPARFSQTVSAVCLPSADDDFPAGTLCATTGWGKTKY
Chymotrypsinogen B, sequence (P17538 167-263 limits assumed, other chains not shown): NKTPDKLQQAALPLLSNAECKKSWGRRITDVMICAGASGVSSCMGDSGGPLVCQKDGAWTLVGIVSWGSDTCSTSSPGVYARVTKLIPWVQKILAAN
Vitamin K-dependent protein C, sequence (P04070 43-197 limits assumed): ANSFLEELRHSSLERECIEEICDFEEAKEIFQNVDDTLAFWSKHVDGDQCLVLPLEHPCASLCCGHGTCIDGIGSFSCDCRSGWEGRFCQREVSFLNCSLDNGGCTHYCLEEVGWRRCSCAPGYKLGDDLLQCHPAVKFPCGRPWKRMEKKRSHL
Vitamin K-dependent protein C, sequence (P04070 212-461 limits assumed): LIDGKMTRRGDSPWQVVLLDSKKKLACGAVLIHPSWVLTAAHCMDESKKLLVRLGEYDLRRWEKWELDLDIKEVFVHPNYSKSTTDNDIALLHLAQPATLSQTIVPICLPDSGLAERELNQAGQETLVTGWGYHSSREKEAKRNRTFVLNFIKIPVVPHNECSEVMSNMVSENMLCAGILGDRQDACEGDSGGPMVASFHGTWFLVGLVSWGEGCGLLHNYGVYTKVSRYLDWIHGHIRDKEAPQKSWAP

In the case of `COc1ccc(N/C(=C\[N+](=O)[O-])N[C@H]2CCCCN(CC(=O)N3CCCC3)C2=O)cc1C`, half-maximal inhibition against Coagulation factor X [1] (IC50) was put at 3400 nM.
The same measure, in the same setting: next, `COc1ccc(N/C(=C\[N+](=O)[O-])N[C@H]2CCCCN(CC(=O)N3CCCC3)C2=O)cc1`: 3100 nM.
In turn, `Cc1cc2cc(NC(=N/[C@H]3CCCCN(CC(=O)N4CCCC4)C3=O)/C(C#N)=C(\O)c3ccc(Cl)cc3)ccc2o1` returned an IC50 against Coagulation factor X [1] of 13 nM. Further, on Coagulation factor X [2], the 2PT was found to be 62 µM.
On the same counts, the results for `CCOP(=O)(OCC)/C(C#N)=C(\Nc1ccc2oc(C)cc2c1)N[C@H]1CCCCN(CC(=O)N2CCCC2)C1=O` are 658 nM and over 60 µM.
Turning to `Cc1ccc(N/C(=C\[N+](=O)[O-])N[C@H]2CCCCN(CC(=O)N3CCCC3)C2=O)cc1`, the IC50 at Coagulation factor X [1] is over 34000 nM.
On Coagulation factor X [1], `Cc1cc2cc(NC(=N/[C@H]3CCCCN(CC(=O)N4CCCC4)C3=O)/C(C#N)=C(\O)OC(C)(C)C)ccc2o1` registered an IC50 of 57 nM. On Coagulation factor X [2], this molecule yielded a 2PT of 60 µM.
Take `CN(C)c1ccc(N/C(=C\[N+](=O)[O-])N[C@H]2CCCCN(CC(=O)N3CCCC3)C2=O)cc1`: at Coagulation factor X [1], the IC50 was over 34000 nM.
Still for that read-out and setting: the same measure for `O=C(CN1CCCC[C@H](N/C(=C/[N+](=O)[O-])Nc2ccc3occc3c2)C1=O)N1CCCC1`: 539 nM.
The molecule `Cc1cc2cc(N/C(N[C@H]3CCCCN(CC(=O)N4CCCC4)C3=O)=C(/C#N)C(=O)N3CCC(C)CC3)ccc2o1` returned an IC50 on Coagulation factor X [1] of 57 nM. On Coagulation factor X [2], this molecule gave a 2PT of 21 µM.
On Coagulation factor X [1], `Cc1cc2cc(N/C(N[C@H]3CCCCN(CC(=O)N4CCCC4)C3=O)=C(/C#N)C(N)=O)ccc2o1` registered an IC50 of 17 nM. For the same molecule, the 2PT at Coagulation factor X [2] worked out at 13 µM.
Consider `Cc1cc2cc(NC(/C=C(\O)c3nccs3)=N/[C@H]3CCCCN(CC(=O)N4CCCC4)C3=O)ccc2o1`, for which, on Coagulation factor X [1], the IC50 was found to be 10 nM. Also, on Coagulation factor X [2], the 2PT is 31 µM.
On to `COc1cccc(N/C(=C\[N+](=O)[O-])N[C@H]2CCCCN(CC(=O)N3CCCC3)C2=O)c1`, for which the IC50 on Coagulation factor X [1] was 6700 nM.
Turning to `COc1ccc(/C(O)=C(C#N)/C(=N\[C@H]2CCCCN(CC(=O)N3CCCC3)C2=O)Nc2ccc3oc(C)cc3c2)cc1`, the midpoint of inhibition at Coagulation factor X [1], the IC50, lay at 13 nM. Also, the 2PT at Coagulation factor X [2] was 36 µM.
`O=C(CN1CCCC[C@H](N/C(=C/[N+](=O)[O-])Nc2ccc3ccccc3c2)C1=O)N1CCCC1` yielded an IC50 against Coagulation factor X [1] of 1000 nM.
Consider `Cc1cc2cc(NC(=N/[C@H]3CCCCN(CC(=O)N4CCCC4)C3=O)/C(C#N)=C(\O)OCCCCO)ccc2o1`, for which the Ki was over 5000 nM in [3]; over 19400 nM at Plasma kallikrein; 12 nM on Coagulation factor X [1]; over 21500 nM in assay [4]; over 22000 nM on Plasminogen; 16000 nM in assay [5]. The Ki in assay [6] was over 14000 nM; at Prothrombin, 6300 nM; at Coagulation factor VII, over 55000 nM; at Coagulation factor IX, over 10000 nM; at Chymotrypsinogen B, 9420 nM. The molecule also showed an IC50 against Coagulation factor X [1] of 10 nM. This molecule displayed a 2PT at Coagulation factor X [2] of 10 µM.
Take `Cc1cc2cc(N/C(N[C@H]3CCCCN(CC(=O)N4CCCC4)C3=O)=C(/C#N)S(C)(=O)=O)ccc2o1`: the IC50 on Coagulation factor X [1] came to 46 nM. At Coagulation factor X [2], this molecule had a 2PT of 24 µM.
In turn, `Cc1cc2cc(N/C(=C\[N+](=O)[O-])N[C@H]3CCCCN(CC(=O)N4CCCC4)C3=O)ccc2o1` displayed an IC50 on Coagulation factor X [1] of 51 nM.
Turning to `Cc1cc2cc(N/C(N[C@H]3CCCCN(CC(=O)N4CCCC4)C3=O)=C(/C#N)C(=O)NC(N)=O)ccc2o1`, half-maximal inhibition against Coagulation factor X [1] (IC50) required 13 nM. At Coagulation factor X [2], this molecule gave a 2PT of 7 µM.
On the same counts, the results for `CCO/C(O)=C(C#N)/C(=N\[C@H]1CCCCN(CC(=O)N2CCCC2)C1=O)Nc1ccc2oc(C)cc2c1` are 24 nM and 31 µM.
As for `O=C(CN1CCCC[C@H](N/C(=C/[N+](=O)[O-])Nc2ccc3c(c2)CCO3)C1=O)N1CCCC1`, the IC50 against Coagulation factor X [1] was found to be 1500 nM. This counts as single-digit micromolar.
In the case of `CN(C)c1cccc(N/C(=C\[N+](=O)[O-])N[C@H]2CCCCN(CC(=O)N3CCCC3)C2=O)c1`, at Coagulation factor X [1], the IC50 is 2100 nM. The IC50 values of the last two molecules are within 1.5-fold of each other.
Same read-out and setting: next, `O=C(CN1CCCC[C@H](N/C(=C/[N+](=O)[O-])Nc2ccccc2)C1=O)N1CCCC1`: 16500 nM; `Cc1cc2cc(N/C(N[C@H]3CCCCN(CC(=O)N4CCCC4)C3=O)=C(/C#N)S(=O)(=O)C(C)C)ccc2o1`: 647 nM.

Values taken from ChEMBL document CHEMBL1141963, “Ketene aminal-based lactam derivatives as a novel class of orally active FXa inhibitors” (Bioorg Med Chem Lett, 2005).
